≈ marks a conversion by molar mass, not a printed value. Calls of active or inactive are those of the source. The rule behind the calls is not given here.
Tests used:
[1] = Antiinflammatory activity in human neutrophils assessed as inhibition of fMet-Leu-Phe/Cytochalasin B-induced superoxide anion generation at 10 ug/mL; format: functional; conditions: Neutrophil
Summary of the method: (§1)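 Neutrophils isolated from venous blood of healthy adult volunteers (20–28 years) by dextran sedimentation, Ficoll Hypaque centrifugation and hypotonic erythrocyte lysis, >98% viable, held in Ca2+-free HBSS pH 7.4 at 4 °C. Cells given 0.5 mg/mL ferricytochrome c and 1 mM Ca2+, 37 °C 2 min, drug 5 min, cytochalasin B 1 µg/mL 3 min, then fMLP 100 nM 10 min. SOD-inhibitable (100 U/mL) reduction at 550 nm; n = 4.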

[2] = Antiinflammatory activity in human neutrophils assessed as inhibition of fMet-Leu-Phe/Cytochalasin B-induced elastase release at 10 ug/mL; format: functional, cell-based; conditions: Neutrophil
Summary of the method: (§2)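 Human volunteer neutrophils (6 × 10^5/mL) prepared by dextran sedimentation, Ficoll Hypaque gradient and hypotonic lysis, kept in Ca2+-free HBSS pH 7.4 at 4 °C. Elastase substrate MeO-Suc-Ala-Ala-Pro-Val-p-nitroanilide 100 µM added; cells equilibrated 2 min at 37 °C, drug 5 min, then fMLP 100 nM/cytochalasin B 0.5 µg/mL stimulation. Absorbance at 405 nm monitored continuously; n = 4.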

[3] = Antiinflammatory activity in human neutrophils assessed as inhibition of fMet-Leu-Phe/Cytochalasin B-induced superoxide anion generation; format: functional, cell-based; conditions: Neutrophil; summary of the method: as §1
[4] = Antiinflammatory activity in human neutrophils assessed as inhibition of fMet-Leu-Phe/Cytochalasin B-induced elastase release; format: functional, cell-based; conditions: Neutrophil; summary of the method: as §2
Neutrophil [5] = assay: Antiinflammatory activity in human neutrophils assessed as inhibition of superoxide anion generation at 10 ug/mL; format: functional, cell-based
Summary of the method: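 Healthy-volunteer neutrophils (dextran/Ficoll isolation, Ca2+-free HBSS pH 7.4) supplemented with 0.5 mg/mL ferricytochrome c and 1 mM Ca2+. Equilibrated 2 min at 37 °C, drug 5 min, cytochalasin B 1 µg/mL 3 min, then fMLP 100 nM 10 min. SOD-inhibitable ferricytochrome c reduction read at 550 nm with stirring, difference ± SOD (100 U/mL). Percent inhibition, n = 4.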

Neutrophil [6] = assay: Antiinflammatory activity in human neutrophils assessed as inhibition of elastase release at 10 ug/mL; format: functional, cell-based
Summary of the method: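 Neutrophils from venous blood of healthy adult volunteers, isolated by dextran sedimentation, Ficoll Hypaque centrifugation and hypotonic erythrocyte lysis, kept in Ca2+-free HBSS pH 7.4 at 4 °C. Cells (6 × 10^5/mL) with MeO-Suc-Ala-Ala-Pro-Val-p-nitroanilide (100 µM), 2 min at 37 °C, drug 5 min, then fMLP (100 nM)/cytochalasin B (0.5 µg/mL). A405 monitored continuously. Percent inhibition, mean ± SEM, n = 4.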

Row | Compound | inhibition at 10 µg/mL [2] [%] | IC50 [3] | IC50 [4] [µg/mL] | also measured
1 | CC(=O)c1c(O)cc(OC/C=C(\C)CCC=C(C)C)c2c1OC(C)(C)[C@H](O)C2 | 28.7 |  |  | inhibition at 10 µg/mL [1]: 30.6%
2 | CC(=O)c1c(O)cc(OC/C=C(\C)CCC=C(C)C)c2c1OC(C)(C)C=C2 | 27.4 |  |  | inhibition at 10 µg/mL [1]: 21.4%
3 | COc1cc(O)c2c(=O)c(OC)c(-c3ccc(OC)c(OC)c3)oc2c1 [RETUSIN] |  | 1.43 µg/mL | 1.69 (≈ 4.72 µM) | 
4 | c1ccc2c(c1)[I+]c1ccccc1-2 [DIPHENYLENEIODONIUM] |  | 0.52 µM |  | 
5 | COc1cc(O)c2c(=O)c(OC)c(-c3ccc(O)cc3)oc2c1 [KUMATAKENIN] |  | 1.2 µg/mL | 0.7 (≈ 2.23 µM) | 
6 | COc1cc(O)c2c(=O)c(OC)c(-c3ccc(O)c(OC)c3)oc2c1 [PACHYPODOL] |  | 1 µg/mL | 0.99 (≈ 2.88 µM) | 
7 | CC(=O)c1c(O)cc(OC/C=C(\C)CCC=C(C)C)c2c1OC(C)(CCC=C(C)C)C=C2 (stereo unspecified) | 26.6 |  |  | inhibition at 10 µg/mL [1]: 23.2%
8 | CC(C)=CCC/C(C)=C/COc1cc(O)cc(O)c1C(=O)CO |  | 0.73 µg/mL | 0.6 (≈ 1.87 µM) | 
9 | CC(=O)c1c(O)cc(OC/C=C(\C)CCC=C(C)C)c(C(=O)O)c1O |  | 6.62 µg/mL | 5.79 (≈ 16.6 µM) | 
10 | CC(=O)c1c(OC/C=C(\C)CCC=C(C)C)cc(O)c(C(=O)O)c1O | 46.1 | 8.02 µg/mL |  | 
11 | CC(C)=CCC/C(C)=C/COc1cc(O)c(C(=O)CO)c(O)c1 |  | 3.75 µg/mL | 0.91 (≈ 2.84 µM) | 
12 | CC[C@H](CC[C@@H](C)[C@H]1CC[C@H]2[C@@H]3C(=O)C=C4C[C@@H](O)CC[C@]4(C)[C@H]3CC[C@]12C)C(C)C | 7.48 |  |  | inhibition at 10 µg/mL [1]: 22.6%
13 | CC(=O)c1c(O)cc(O)cc1OC/C=C(\C)CCC=C(C)C |  |  |  | Activity (Neutrophil [5]): Active; Activity (Neutrophil [6]): Active
14 | O=S(=O)(F)Cc1ccccc1 [PHENYLMETHYLSULFONYLFLUORIDE] |  |  |  | IC50 [2]: 35.7 µM

Source: ChEMBL document CHEMBL1143073, “Benzoic acid derivatives, acetophenones, and anti-inflammatory constituents from Melicope semecarpifolia” (J Nat Prod, 2008)
